# From ChEMBL document CHEMBL4359813, “Synthesis and antimycobacterial activity of imidazo[1,2-b][1,2,4,5]tetrazines” (2019)
# Calls of active or inactive are those of the source. The rule behind the calls is not given here.
# Assays:
# [1] = tested on: Mycolicibacterium smegmatis; test: Antimycobacterial activity against Mycobacterium smegmatis atR33 assessed as decrease in drug resistance development at 100 nmol/disc after 2 to 3 days by paper disc method; format: functional, organism-based
# Method in brief: (§1)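 Mutant M. smegmatis strains were grown in Middlebrook 7H9/OADC/Tween/glycerol to OD600 1.2. Cultures were diluted 1:9:10 (culture:water:M290) and overlaid on M290 agar. Commercial or impregnated paper discs were applied and plates incubated 2–3 days at 37 °C. Inhibition halos were measured to 1 mm, run in triplicate, mean ± SD.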
# [2] = tested on: Mycolicibacterium smegmatis; test: Antimycobacterial activity against Mycobacterium smegmatis atR10 assessed as decrease in drug resistance development at 100 nmol/disc after 2 to 3 days by paper disc method; format: functional, organism-based; method in brief: as §1
# [3] = tested on: Mycolicibacterium smegmatis; test: Antimycobacterial activity against Mycobacterium smegmatis atR17 assessed as decrease in drug resistance development at 100 nmol/disc after 2 to 3 days by paper disc method; format: functional, organism-based; method in brief: as §1
# [4] = tested on: Mycolicibacterium smegmatis; test: Antimycobacterial activity against Mycobacterium smegmatis atR37 assessed as decrease in drug resistance development at 100 nmol/disc after 2 to 3 days by paper disc method; format: functional, organism-based
# Method in brief: (§2)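 Drug-resistant M. smegmatis mc2 155 mutants, isolated on M290 agar with 3.5-4× MIC of compound and resistance re-confirmed, grown in Middlebrook 7H9 (OADC, 0.1% Tween-80, 0.4% glycerol) to OD600 1.2. Diluted 1:9:10 culture:water:M290 and poured as top layer on M290 agar. Impregnated paper discs applied; 37 °C for 2–3 days. Halos measured to nearest 1 mm; triplicates, mean ± SD versus control strain.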
# [5] = tested on: Mycolicibacterium smegmatis; test: Antimycobacterial activity against Mycobacterium smegmatis atR40 assessed as decrease in drug resistance development at 100 nmol/disc after 2 to 3 days by paper disc method; format: functional, organism-based; method in brief: as §2
# [6] = tested on: Mycolicibacterium smegmatis; test: Antimycobacterial activity against Mycobacterium smegmatis atR9 in liquid medium after 48 hrs by two-fold serial dilution method; format: functional; details: atR9, 48 h
# Method in brief: (§3)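 M. smegmatis resistant mutants were isolated on M290 agar containing 3.5-4× MIC of the test compound at 30°C and resistance was reconfirmed. MIC was then run in Lemco-Tw broth (Tween-80 0.05%). An overnight culture was diluted 1:200, and two-fold serial dilutions in DMSO were added. Plates were incubated at 37°C and 250 rpm for 48 h. MIC was read as the lowest concentration with no visible growth.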
# [7] = tested on: Mycolicibacterium smegmatis; test: Antimycobacterial activity against Mycobacterium smegmatis atR19 in liquid medium after 48 hrs by two-fold serial dilution method; format: functional; details: atR19, 48 h; method in brief: as §3
# [8] = tested on: Mycolicibacterium smegmatis; test: Antimycobacterial activity against Mycobacterium smegmatis atR14 in liquid medium after 48 hrs by two-fold serial dilution method; format: functional; details: atR14, 48 h; method in brief: as §3
# [9] = tested on: Mycolicibacterium smegmatis; test: Antimycobacterial activity against Mycobacterium smegmatis MC2 155 in liquid medium after 48 hrs by two-fold serial dilution method; format: functional; details: MC2 155, 48 h
# Method in brief: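 M. smegmatis mc2 155 grown overnight in Lemco-Tw broth, diluted 1:200 in fresh broth. […] Top wells could carry 4% DMSO. Incubated 48 h at 37 °C with shaking at 250 rpm. MIC is the lowest concentration with no visible growth.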
# [10] = tested on: Mycolicibacterium smegmatis; test: Antimycobacterial activity against Mycobacterium smegmatis atR19 assessed as decrease in drug resistance development at 100 nmol/disc after 2 to 3 days by paper disc method; format: functional, organism-based; method in brief: as §1
# [11] = tested on: Mycolicibacterium smegmatis; test: Antimycobacterial activity against Mycobacterium smegmatis atR37 in liquid medium after 48 hrs by two-fold serial dilution method; format: functional; details: atR37, 48 h; method in brief: as §3
# [12] = tested on: Mycolicibacterium smegmatis; test: Antimycobacterial activity against Mycobacterium smegmatis atR40 in liquid medium after 48 hrs by two-fold serial dilution method; format: functional; details: atR40, 48 h; method in brief: as §3
# [13] = tested on: Mycolicibacterium smegmatis; test: Antimycobacterial activity against Mycobacterium smegmatis MC2 155 in solid medium by two-fold serial dilution method; format: functional
# Method in brief: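 M290 soybean-casein agar plates carried two-fold compound dilutions, 8–64 or 8–128 µg/ml, some with extra 20 or 25 µg/ml plates.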
# [14] = tested on: Mycolicibacterium smegmatis; test: Antimycobacterial activity against Mycobacterium smegmatis atR9 assessed as decrease in drug resistance development at 100 nmol/disc after 2 to 3 days by paper disc method; format: functional, organism-based; method in brief: as §2
# [15] = tested on: Mycolicibacterium smegmatis; test: Antimycobacterial activity against Mycobacterium smegmatis atR2 assessed as decrease in drug resistance development at 100 nmol/disc after 2 to 3 days by paper disc method; format: functional, organism-based; method in brief: as §1
# [16] = tested on: Mycolicibacterium smegmatis; test: Antimycobacterial activity against Mycobacterium smegmatis atR11 in liquid medium after 48 hrs by two-fold serial dilution method; format: functional; details: atR11, 48 h; method in brief: as §3
# [17] = tested on: Mycolicibacterium smegmatis; test: Antimycobacterial activity against Mycobacterium smegmatis atR2 in liquid medium after 48 hrs by two-fold serial dilution method; format: functional; details: atR2, 48 h; method in brief: as §3
# [18] = tested on: Mycolicibacterium smegmatis; test: Antimycobacterial activity against Mycobacterium smegmatis atR11 assessed as decrease in drug resistance development at 100 nmol/disc after 2 to 3 days by paper disc method; format: functional, organism-based; method in brief: as §1
# [19] = tested on: Mycolicibacterium smegmatis; test: Antimycobacterial activity against Mycobacterium smegmatis atR33 in liquid medium after 48 hrs by two-fold serial dilution method; format: functional; details: atR33, 48 h; method in brief: as §3
# [20] = tested on: Mycobacterium tuberculosis; test: Antimycobacterial activity against Mycobacterium tuberculosis H37Rv in liquid medium; format: functional
# Method in brief: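 M. tuberculosis H37Rv; MIC determined in liquid medium on the automated Bactec MGIT 960 system.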
# [21] = tested on: Mycolicibacterium smegmatis; test: Antimycobacterial activity against Mycobacterium smegmatis atR10 in liquid medium after 48 hrs by two-fold serial dilution method; format: functional; details: atR10, 48 h; method in brief: as §3
# [22] = tested on: Mycolicibacterium smegmatis; test: Antimycobacterial activity against Mycobacterium smegmatis atR14 assessed as decrease in drug resistance development at 100 nmol/disc after 2 to 3 days by paper disc method; format: functional, organism-based; method in brief: as §1
# [23] = tested on: Mycolicibacterium smegmatis; test: Antimycobacterial activity against Mycobacterium smegmatis atR1 in liquid medium after 48 hrs by two-fold serial dilution method; format: functional; details: atR1, 48 h; method in brief: as §3
# [24] = tested on: Mycolicibacterium smegmatis; test: Antimycobacterial activity against Mycobacterium smegmatis atR1 assessed as decrease in drug resistance development at 100 nmol/disc after 2 to 3 days by paper disc method; format: functional, organism-based; method in brief: as §1
# [25] = tested on: Mycolicibacterium smegmatis; test: Antimycobacterial activity against Mycobacterium smegmatis atR17 in liquid medium after 48 hrs by two-fold serial dilution method; format: functional; details: atR17, 48 h; method in brief: as §3
# [26] = tested on: Mycolicibacterium smegmatis; test: Antimycobacterial activity against Mycobacterium smegmatis atR8 in liquid medium after 48 hrs by two-fold serial dilution method; format: functional; details: atR8, 48 h; method in brief: as §3
# [27] = tested on: Mycolicibacterium smegmatis; test: Antimycobacterial activity against Mycobacterium smegmatis atR8 assessed as decrease in drug resistance development at 100 nmol/disc after 2 to 3 days by paper disc method; format: functional, organism-based; method in brief: as §2
# [28] = tested on: Mycolicibacterium smegmatis MC2 155; test: Inhibition of STPK in Mycobacterium smegmatis MC2 155 expressing aminoglycoside phophotransferase-8 assessed as growth inhibition at 50 nmol/disk after 18 hrs in presence of kanamycin by paper disk method
# [29] = tested on: Mycolicibacterium smegmatis; test: Antimycobacterial activity against Mycobacterium smegmatis atR10 assessed as decrease in drug resistance development at 5 ug/disc after 2 to 3 days by paper disc method; format: functional, organism-based; method in brief: as §1
# [30] = tested on: Mycolicibacterium smegmatis; test: Antimycobacterial activity against Mycobacterium smegmatis atR37 assessed as decrease in drug resistance development at 5 ug/disc after 2 to 3 days by paper disc method; format: functional, organism-based; method in brief: as §2
# [31] = tested on: Mycolicibacterium smegmatis; test: Antimycobacterial activity against Mycobacterium smegmatis atR8 assessed as decrease in drug resistance development at 5 ug/disc after 2 to 3 days by paper disc method; format: functional, organism-based; method in brief: as §2
# [32] = tested on: Mycolicibacterium smegmatis; test: Antimycobacterial activity against Mycobacterium smegmatis atR1 assessed as decrease in drug resistance development at 5 ug/disc after 2 to 3 days by paper disc method; format: functional, organism-based; method in brief: as §1
# [33] = tested on: Mycolicibacterium smegmatis; test: Antimycobacterial activity against Mycobacterium smegmatis atR19 assessed as decrease in drug resistance development at 5 ug/disc after 2 to 3 days by paper disc method; format: functional, organism-based; method in brief: as §1
# [34] = tested on: Mycolicibacterium smegmatis; test: Antimycobacterial activity against Mycobacterium smegmatis atR17 assessed as decrease in drug resistance development at 5 ug/disc after 2 to 3 days by paper disc method; format: functional, organism-based; method in brief: as §1
# [35] = tested on: Mycolicibacterium smegmatis; test: Antimycobacterial activity against Mycobacterium smegmatis atR40 assessed as decrease in drug resistance development at 5 ug/disc after 2 to 3 days by paper disc method; format: functional, organism-based; method in brief: as §2
# [36] = tested on: Mycolicibacterium smegmatis MC2 155; test: Inhibition of STPK in Mycobacterium smegmatis MC2 155 expressing aminoglycoside phophotransferase-8 assessed as growth inhibition at 350 microg/disk after 18 hrs by paper disk method
# [37] = tested on: Mycolicibacterium smegmatis; test: Antimycobacterial activity against Mycobacterium smegmatis atR2 assessed as decrease in drug resistance development at 5 ug/disc after 2 to 3 days by paper disc method; format: functional, organism-based; method in brief: as §1
# [38] = tested on: Mycolicibacterium smegmatis; test: Antimycobacterial activity against Mycobacterium smegmatis atR11 assessed as decrease in drug resistance development at 5 ug/disc after 2 to 3 days by paper disc method; format: functional, organism-based; method in brief: as §1
# [39] = tested on: Mycolicibacterium smegmatis; test: Antimycobacterial activity against Mycobacterium smegmatis atR14 assessed as decrease in drug resistance development at 5 ug/disc after 2 to 3 days by paper disc method; format: functional, organism-based; method in brief: as §1
# [40] = tested on: Mycolicibacterium smegmatis; test: Antimycobacterial activity against Mycobacterium smegmatis atR33 assessed as decrease in drug resistance development at 5 ug/disc after 2 to 3 days by paper disc method; format: functional, organism-based; method in brief: as §2
smiles,measurement,setting,value
Cc1cn(-c2nnc3ncc(SC(C)C)n3n2)cn1,Activity,[1],inactive
same,Activity,[2],inactive
same,Activity,[3],inactive
same,Activity,[4],Active
same,Activity,[5],inactive
same,MIC,[6],128 µg/mL
same,MIC,[7],128 µg/mL
same,MIC,[8],128 µg/mL
same,MIC,[9],232 µM
same,Activity,[10],inactive
same,MIC,[11],128 µg/mL
same,MIC,[12],128 µg/mL
same,MIC,[13],90.8 µM
same,Activity,[14],inactive
same,Activity,[15],Active
same,MIC,[16],256 µg/mL
same,MIC,[17],128 µg/mL
same,Activity,[18],inactive
same,MIC,[19],128 µg/mL
same,MIC,[20],90.8 µM
same,MIC,[21],256 µg/mL
same,Activity,[22],inactive
same,MIC,[23],128 µg/mL
same,Activity,[24],inactive
same,MIC,[25],128 µg/mL
same,MIC,[26],256 µg/mL
same,Activity,[27],inactive
same,inhibition zone (IZ),[28],13 mm
NC[C@H]1O[C@H](O[C@H]2[C@H](O)[C@@H](O[C@H]3O[C@H](CO)[C@@H](O)[C@H](N)[C@H]3O)[C@H](N)C[C@@H]2N)[C@H](O)[C@@H](O)[C@@H]1O,Activity,[29],Active
same,Activity,[30],Active
same,Activity,[31],Active
same,Activity,[32],Active
same,Activity,[33],Active
same,Activity,[34],Active
same,Activity,[35],Active
same,inhibition zone (IZ),[36],9.3 mm
same,Activity,[37],Active
same,Activity,[38],Active
same,Activity,[39],Active
same,Activity,[40],Active
